From ChEMBL document CHEMBL5154665, “Design, synthesis, biochemical evaluation, radiolabeling and in vivo imaging with high affinity class-IIa histone deacetylase inhibitor for molecular imaging and targeted therapy” (Eur J Med Chem, 2022)

Assays:
Histone deacetylase 11 = molecular target: T1, Histone deacetylase 11 (Homo sapiens, UniProt Q96DB2); test: Inhibition of recombinant human HDAC11 using fluorogenic substrate by fluorescence microplate reader assay
T1 sequence (Q96DB2 whole entry): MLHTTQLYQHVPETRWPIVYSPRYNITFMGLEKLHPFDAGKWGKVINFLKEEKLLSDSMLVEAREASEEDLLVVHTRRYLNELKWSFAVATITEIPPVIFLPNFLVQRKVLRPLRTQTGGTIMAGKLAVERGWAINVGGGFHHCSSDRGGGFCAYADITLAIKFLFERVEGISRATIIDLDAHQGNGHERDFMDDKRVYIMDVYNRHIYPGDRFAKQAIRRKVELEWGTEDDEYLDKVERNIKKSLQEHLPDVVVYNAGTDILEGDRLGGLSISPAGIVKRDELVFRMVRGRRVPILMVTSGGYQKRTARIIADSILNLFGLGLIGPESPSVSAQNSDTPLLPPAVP
Summary of the method: (§1)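 Recombinant human HDAC isoforms were tested at 9 inhibitor dilutions in commercial fluorogenic enzyme kits, per the manufacturer's protocol. For class IIa enzymes, deacetylation of a TFA-lysine substrate lets trypsin release a fluorophore, read on a microplate reader. IC50 came from a nonlinear fit of % HDAC activity inhibition against compound concentration.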

[1] = Inhibition of HDAC class 2b in human HT-29 cells using Boc-Lys-Ac as substrate incubated for 3 hrs by microplate reader assay; type: cell-based; details: HT-29, 3 h
Histone deacetylase 2 = Histone deacetylase 2 (Homo sapiens, UniProt Q92769); test: Inhibition of recombinant human HDAC2 using fluorogenic substrate by fluorescence microplate reader assay; summary of the method: as §1
Histone deacetylase 1 = Histone deacetylase 1 (Homo sapiens, UniProt Q13547); test: Inhibition of recombinant human HDAC1 using fluorogenic substrate by fluorescence microplate reader assay; summary of the method: as §1
Histone deacetylase 8 = molecular target: T2, Histone deacetylase 8 (Homo sapiens, UniProt Q9BY41); test: Inhibition of recombinant human HDAC8 using fluorogenic substrate by fluorescence microplate reader assay; summary of the method: as §1
T2 sequence (Q9BY41 whole entry): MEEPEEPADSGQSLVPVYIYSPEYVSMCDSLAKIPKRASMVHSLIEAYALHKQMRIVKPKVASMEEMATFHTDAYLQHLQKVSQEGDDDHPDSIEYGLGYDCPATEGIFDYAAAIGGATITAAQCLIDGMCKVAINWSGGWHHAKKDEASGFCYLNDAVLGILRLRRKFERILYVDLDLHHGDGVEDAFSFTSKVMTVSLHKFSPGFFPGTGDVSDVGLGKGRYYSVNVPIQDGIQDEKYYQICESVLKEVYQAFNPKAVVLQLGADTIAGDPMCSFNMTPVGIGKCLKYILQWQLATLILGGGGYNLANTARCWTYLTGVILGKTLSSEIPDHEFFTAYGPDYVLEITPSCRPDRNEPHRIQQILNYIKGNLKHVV

Histone deacetylase 3 = Histone deacetylase 3 (Homo sapiens, UniProt O15379); test: Inhibition of recombinant human HDAC3 using fluorogenic substrate by fluorescence microplate reader assay; summary of the method: as §1
Histone deacetylase 4 = Histone deacetylase 4 (Homo sapiens, UniProt P56524); test: Inhibition of recombinant human HDAC4 using fluorogenic substrate by fluorescence microplate reader assay; summary of the method: as §1
Histone deacetylase 5 = Histone deacetylase 5 (Homo sapiens, UniProt Q9UQL6); test: Inhibition of recombinant human HDAC5 using fluorogenic substrate by fluorescence microplate reader assay; summary of the method: as §1
[2] = molecular target: T3, Polyamine deacetylase HDAC10 (Homo sapiens, UniProt Q969S8); test: Inhibition of recombinant human HDAC10 using fluorogenic substrate by fluorescence microplate reader assay; summary of the method: as §1
T3 sequence (Q969S8 whole entry): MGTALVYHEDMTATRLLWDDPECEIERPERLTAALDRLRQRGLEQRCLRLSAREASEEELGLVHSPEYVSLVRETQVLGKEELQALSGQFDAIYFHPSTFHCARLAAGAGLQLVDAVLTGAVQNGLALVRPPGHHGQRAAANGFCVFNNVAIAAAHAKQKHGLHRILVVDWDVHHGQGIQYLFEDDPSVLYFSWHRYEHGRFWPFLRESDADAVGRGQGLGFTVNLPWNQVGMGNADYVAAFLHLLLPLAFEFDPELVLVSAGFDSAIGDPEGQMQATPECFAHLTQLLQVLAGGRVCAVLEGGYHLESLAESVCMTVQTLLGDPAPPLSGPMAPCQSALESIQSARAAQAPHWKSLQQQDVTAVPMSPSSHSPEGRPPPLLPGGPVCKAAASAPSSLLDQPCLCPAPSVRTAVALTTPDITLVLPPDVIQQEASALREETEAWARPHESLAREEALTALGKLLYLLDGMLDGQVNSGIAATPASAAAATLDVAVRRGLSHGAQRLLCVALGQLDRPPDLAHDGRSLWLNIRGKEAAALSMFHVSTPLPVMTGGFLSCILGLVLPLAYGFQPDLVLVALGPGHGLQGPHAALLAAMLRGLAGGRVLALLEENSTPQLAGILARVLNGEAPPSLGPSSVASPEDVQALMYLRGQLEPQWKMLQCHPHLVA

Histone deacetylase 9 = Histone deacetylase 9 (Homo sapiens, UniProt Q9UKV0); test: Inhibition of recombinant human HDAC9 using fluorogenic substrate by fluorescence microplate reader assay; summary of the method: as §1
[3] = Inhibition of HDAC class 2a in human HT-29 cells using Boc-Lys-TFA as substrate incubated for 3 hrs by microplate reader assay; type: cell-based; details: HT-29, 3 h
[4] = molecular target: T4, Protein deacetylase HDAC6 (Homo sapiens, UniProt Q9UBN7); test: Inhibition of recombinant human HDAC6 using fluorogenic substrate by fluorescence microplate reader assay; summary of the method: as §1
T4 sequence (Q9UBN7 whole entry): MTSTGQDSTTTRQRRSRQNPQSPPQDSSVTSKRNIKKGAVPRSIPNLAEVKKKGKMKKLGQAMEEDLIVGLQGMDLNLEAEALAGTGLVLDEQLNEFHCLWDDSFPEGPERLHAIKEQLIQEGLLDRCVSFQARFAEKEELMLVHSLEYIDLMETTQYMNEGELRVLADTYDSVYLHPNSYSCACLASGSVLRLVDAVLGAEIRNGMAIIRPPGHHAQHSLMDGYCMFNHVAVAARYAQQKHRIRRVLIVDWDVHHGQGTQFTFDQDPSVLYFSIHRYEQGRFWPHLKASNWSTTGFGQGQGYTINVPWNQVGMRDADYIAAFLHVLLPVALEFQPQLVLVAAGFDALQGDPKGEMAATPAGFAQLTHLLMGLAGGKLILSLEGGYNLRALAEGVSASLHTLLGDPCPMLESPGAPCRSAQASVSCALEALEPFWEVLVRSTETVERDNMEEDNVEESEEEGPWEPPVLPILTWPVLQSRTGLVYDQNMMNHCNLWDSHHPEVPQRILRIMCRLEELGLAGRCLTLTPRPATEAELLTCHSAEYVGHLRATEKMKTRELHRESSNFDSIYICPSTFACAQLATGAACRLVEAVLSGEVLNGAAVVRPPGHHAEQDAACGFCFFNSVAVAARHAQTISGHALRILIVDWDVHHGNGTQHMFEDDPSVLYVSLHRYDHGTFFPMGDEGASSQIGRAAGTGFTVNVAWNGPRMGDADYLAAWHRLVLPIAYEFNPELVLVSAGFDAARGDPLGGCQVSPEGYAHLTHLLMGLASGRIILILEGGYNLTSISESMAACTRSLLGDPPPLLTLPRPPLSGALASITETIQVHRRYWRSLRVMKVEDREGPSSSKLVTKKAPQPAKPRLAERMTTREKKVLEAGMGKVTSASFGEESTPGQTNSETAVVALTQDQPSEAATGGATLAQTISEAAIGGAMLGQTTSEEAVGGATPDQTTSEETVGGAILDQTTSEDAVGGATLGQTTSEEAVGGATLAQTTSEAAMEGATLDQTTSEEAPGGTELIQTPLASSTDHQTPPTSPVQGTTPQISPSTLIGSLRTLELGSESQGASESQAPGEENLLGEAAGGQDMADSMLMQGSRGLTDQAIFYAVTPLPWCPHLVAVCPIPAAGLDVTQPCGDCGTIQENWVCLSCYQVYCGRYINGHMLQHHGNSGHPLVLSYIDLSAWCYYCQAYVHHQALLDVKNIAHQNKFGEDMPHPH

[5] = molecular target: Class 1 histone deacetylase (Homo sapiens, UniProt Q13547+O15379+Q92769+Q9BY41); test: Inhibition of HDAC class 1 in human HT-29 cells using Boc-Lys-Ac as substrate incubated for 3 hrs by microplate reader assay; type: cell-based

Sequence of Histone deacetylase 4 (P56524 whole entry): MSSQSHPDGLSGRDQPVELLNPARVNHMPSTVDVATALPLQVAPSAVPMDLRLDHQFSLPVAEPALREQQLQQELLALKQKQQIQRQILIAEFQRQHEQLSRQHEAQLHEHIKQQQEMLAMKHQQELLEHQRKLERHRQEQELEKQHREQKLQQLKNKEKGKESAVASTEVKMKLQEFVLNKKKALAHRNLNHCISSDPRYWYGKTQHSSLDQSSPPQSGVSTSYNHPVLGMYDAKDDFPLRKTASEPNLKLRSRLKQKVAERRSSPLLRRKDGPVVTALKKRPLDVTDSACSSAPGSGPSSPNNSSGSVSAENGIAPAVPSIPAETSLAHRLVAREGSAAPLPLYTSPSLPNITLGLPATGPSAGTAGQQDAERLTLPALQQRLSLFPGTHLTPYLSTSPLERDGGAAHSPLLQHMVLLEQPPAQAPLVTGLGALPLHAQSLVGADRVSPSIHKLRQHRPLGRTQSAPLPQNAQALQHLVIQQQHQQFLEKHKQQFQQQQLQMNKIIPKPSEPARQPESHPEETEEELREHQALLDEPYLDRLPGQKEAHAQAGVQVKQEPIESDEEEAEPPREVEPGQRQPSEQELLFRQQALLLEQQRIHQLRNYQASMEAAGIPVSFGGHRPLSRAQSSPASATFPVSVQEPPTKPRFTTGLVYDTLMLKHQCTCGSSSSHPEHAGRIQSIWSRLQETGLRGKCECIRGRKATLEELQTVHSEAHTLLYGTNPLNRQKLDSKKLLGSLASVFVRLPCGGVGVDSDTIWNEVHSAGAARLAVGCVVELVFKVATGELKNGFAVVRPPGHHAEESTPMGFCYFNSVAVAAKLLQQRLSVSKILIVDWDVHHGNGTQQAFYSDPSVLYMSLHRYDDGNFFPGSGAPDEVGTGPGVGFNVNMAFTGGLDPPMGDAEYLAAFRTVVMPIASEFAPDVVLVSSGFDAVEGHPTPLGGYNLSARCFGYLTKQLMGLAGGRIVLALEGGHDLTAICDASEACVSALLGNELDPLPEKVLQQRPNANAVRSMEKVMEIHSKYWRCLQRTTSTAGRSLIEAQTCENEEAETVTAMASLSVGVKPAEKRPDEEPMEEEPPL
Sequence of Histone deacetylase 5 (Q9UQL6 whole entry): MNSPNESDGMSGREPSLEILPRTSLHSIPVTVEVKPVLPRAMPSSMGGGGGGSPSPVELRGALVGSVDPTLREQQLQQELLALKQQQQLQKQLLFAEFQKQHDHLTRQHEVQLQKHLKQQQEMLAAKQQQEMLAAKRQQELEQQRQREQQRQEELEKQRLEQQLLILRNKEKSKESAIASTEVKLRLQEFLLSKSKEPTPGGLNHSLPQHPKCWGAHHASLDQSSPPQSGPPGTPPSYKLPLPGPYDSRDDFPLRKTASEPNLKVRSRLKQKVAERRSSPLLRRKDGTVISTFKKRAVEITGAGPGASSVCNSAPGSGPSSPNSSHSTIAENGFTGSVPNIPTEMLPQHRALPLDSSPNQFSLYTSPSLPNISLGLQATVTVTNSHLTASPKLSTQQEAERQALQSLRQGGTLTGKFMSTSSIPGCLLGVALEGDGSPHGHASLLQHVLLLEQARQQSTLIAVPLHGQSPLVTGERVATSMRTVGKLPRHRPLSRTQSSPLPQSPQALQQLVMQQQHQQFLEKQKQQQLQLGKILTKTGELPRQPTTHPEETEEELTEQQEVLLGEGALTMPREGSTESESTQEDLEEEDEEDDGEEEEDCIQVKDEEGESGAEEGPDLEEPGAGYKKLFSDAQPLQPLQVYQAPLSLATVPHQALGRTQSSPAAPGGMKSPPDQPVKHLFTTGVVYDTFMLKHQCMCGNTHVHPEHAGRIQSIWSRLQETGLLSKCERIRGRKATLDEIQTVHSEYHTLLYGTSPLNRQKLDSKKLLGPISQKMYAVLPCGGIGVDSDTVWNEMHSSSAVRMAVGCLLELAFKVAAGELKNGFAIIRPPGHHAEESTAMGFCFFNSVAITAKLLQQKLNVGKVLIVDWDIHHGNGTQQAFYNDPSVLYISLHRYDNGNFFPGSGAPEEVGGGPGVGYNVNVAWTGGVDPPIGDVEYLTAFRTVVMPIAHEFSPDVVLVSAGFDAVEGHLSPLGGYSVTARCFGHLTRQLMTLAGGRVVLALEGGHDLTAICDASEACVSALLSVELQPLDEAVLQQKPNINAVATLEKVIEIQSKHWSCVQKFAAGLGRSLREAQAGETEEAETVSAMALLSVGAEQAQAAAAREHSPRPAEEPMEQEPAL
Sequence of Histone deacetylase 1 (Q13547 whole entry): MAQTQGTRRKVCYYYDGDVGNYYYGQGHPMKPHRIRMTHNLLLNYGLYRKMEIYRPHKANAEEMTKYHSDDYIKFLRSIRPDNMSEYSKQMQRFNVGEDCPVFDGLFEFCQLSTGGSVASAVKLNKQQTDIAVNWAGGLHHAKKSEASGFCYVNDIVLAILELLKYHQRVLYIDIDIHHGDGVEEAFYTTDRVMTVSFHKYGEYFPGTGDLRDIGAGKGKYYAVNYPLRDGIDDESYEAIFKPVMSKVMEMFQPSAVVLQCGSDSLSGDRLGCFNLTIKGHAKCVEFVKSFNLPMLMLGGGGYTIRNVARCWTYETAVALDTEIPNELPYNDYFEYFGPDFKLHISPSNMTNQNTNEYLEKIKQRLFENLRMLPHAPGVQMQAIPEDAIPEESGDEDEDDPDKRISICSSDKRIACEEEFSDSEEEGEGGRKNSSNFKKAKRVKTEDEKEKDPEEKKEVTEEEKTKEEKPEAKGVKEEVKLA
Sequence of Histone deacetylase 3 (O15379 whole entry): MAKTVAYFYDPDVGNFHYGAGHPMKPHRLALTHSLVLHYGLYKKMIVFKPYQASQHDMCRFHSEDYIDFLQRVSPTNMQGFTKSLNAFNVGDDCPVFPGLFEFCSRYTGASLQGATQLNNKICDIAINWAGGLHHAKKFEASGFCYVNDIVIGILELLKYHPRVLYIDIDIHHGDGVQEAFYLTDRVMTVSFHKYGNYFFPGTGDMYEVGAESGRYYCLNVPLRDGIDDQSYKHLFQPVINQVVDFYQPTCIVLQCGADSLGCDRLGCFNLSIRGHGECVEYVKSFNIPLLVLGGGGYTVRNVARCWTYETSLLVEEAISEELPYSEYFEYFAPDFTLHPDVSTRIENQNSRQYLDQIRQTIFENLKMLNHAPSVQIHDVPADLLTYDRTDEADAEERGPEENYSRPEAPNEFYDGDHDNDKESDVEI
Sequence of Histone deacetylase 2 (Q92769 whole entry): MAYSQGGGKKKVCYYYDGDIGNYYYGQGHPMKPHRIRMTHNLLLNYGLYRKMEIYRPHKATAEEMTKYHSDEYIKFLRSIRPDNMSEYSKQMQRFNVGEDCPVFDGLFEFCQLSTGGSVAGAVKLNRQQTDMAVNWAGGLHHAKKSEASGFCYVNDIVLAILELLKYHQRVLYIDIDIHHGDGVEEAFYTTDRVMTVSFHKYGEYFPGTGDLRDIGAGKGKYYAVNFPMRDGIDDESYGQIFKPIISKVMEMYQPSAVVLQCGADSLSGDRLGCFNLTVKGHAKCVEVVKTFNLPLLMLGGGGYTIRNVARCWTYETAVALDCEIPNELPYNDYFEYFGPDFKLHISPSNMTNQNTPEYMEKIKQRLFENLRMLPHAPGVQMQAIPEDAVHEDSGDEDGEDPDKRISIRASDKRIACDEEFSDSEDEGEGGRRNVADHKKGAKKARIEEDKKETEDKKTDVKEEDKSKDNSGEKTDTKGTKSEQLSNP
Sequence of Histone deacetylase 9 (Q9UKV0 whole entry): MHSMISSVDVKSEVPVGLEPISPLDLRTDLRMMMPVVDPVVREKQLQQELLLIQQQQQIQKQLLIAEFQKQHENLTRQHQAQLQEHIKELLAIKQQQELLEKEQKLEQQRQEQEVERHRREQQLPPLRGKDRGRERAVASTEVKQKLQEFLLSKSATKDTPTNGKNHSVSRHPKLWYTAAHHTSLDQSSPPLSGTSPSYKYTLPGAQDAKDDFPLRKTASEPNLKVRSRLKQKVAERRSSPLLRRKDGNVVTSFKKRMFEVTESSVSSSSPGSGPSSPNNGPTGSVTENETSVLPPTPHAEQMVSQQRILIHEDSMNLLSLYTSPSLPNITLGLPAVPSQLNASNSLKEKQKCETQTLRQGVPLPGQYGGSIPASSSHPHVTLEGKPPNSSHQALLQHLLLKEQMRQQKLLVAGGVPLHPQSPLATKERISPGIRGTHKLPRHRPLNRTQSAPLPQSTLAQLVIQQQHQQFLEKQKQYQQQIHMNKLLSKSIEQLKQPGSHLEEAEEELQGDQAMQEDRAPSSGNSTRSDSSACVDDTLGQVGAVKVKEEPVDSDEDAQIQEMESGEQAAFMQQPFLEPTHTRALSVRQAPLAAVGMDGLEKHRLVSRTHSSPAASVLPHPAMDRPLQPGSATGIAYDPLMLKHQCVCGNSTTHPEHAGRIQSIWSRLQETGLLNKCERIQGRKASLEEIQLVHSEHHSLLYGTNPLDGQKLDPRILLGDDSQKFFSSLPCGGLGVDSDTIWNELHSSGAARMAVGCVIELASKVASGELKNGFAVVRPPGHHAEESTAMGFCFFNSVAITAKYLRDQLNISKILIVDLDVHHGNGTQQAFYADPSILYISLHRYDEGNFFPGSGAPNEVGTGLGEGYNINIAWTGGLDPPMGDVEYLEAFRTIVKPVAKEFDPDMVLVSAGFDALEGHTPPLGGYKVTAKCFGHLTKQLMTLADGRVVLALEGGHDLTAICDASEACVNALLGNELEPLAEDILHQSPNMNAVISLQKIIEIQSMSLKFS

| Structure (SMILES) | IC50 [1] [nM] | IC50 [3] [nM] | IC50 [5] [nM] | further results |
| --- | --- | --- | --- | --- |
| CN(Cc1ccccc1)C(=O)CCNC(=O)c1ccc(-c2noc(C(F)(F)F)n2)cc1 | > 15000 | 905 | > 15000 |  |
| COC[C@@H](NC(=O)c1ccc(-c2noc(C(F)(F)F)n2)cc1)C(=O)NCc1ccc(F)cc1 | > 15000 | 233 | > 15000 |  |
| CN(Cc1ccccc1)C(=O)C(C)(C)CNC(=O)c1ccc(-c2noc(C(F)(F)F)n2)cc1 | > 15000 | 933 | > 15000 |  |
| C[C@H](CN(C)Cc1ccc(F)cc1)NC(=O)c1ccc(-c2noc(C(F)(F)F)n2)cc1 | > 15000 | 59 | > 15000 |  |
| CC(C)(CNC(=O)c1ccc(-c2noc(C(F)(F)F)n2)cc1)C(=O)NCc1ccccc1 | > 15000 | 768 | > 15000 |  |
| CN(Cc1ccccc1)C(=O)C(C)(C)CNC(=O)c1cccc(-c2noc(C(F)(F)F)n2)c1 | > 50000 | > 50000 | > 50000 |  |
| COC[C@@H](NC(=O)c1ccc(-c2noc(C(F)(F)F)n2)cc1)C(=O)NCc1ccccc1 | > 15000 | 537 | > 15000 |  |
| C[C@H](CN(C)Cc1ccccc1)NC(=O)c1cccc(-c2noc(C(F)(F)F)n2)c1 | > 50000 | > 50000 | > 50000 |  |

Further lines, with some results ahead:

| IC50 [1] [nM] | IC50 [3] [nM] | IC50 [5] [nM] | Structure (SMILES) | further results |
| --- | --- | --- | --- | --- |
| > 15000 | 46 | > 15000 | C[C@H](CN(C)Cc1ccccc1)NC(=O)c1ccc(-c2noc(C(F)(F)F)n2)cc1 | IC50 (Histone deacetylase 11): > 600 nM; IC50 (Histone deacetylase 2): > 600 nM; IC50 (Histone deacetylase 1): > 600 nM; IC50 (Histone deacetylase 8): > 600 nM; IC50 (Histone deacetylase 3): > 600 nM; IC50 (Histone deacetylase 4): 0.08 nM; IC50 (Histone deacetylase 5): 1.2 nM; IC50 [2]: > 600 nM; IC50 (Histone deacetylase 9): 0.9 nM; IC50 [4]: > 600 nM |
| > 50000 | 147 | > 50000 | C[C@H](CN(C)Cc1ccccc1)NC(=O)c1ccc(-c2noc(C(F)(F)F)n2)nc1 |  |
| > 50000 | > 50000 | > 50000 | CN(Cc1ccccc1)C(=O)CCNC(=O)c1cccc(-c2noc(C(F)(F)F)n2)c1 |  |
| > 15000 | > 5000 | > 15000 | CC(C)(CNC(=O)c1ccc(-c2noc(C(F)(F)F)n2)cc1)c1coc(-c2ccccc2)n1 |  |
| > 5000 | > 5000 | > 5000 | C[C@H](CN(C)Cc1ccccc1)NC(=O)c1ccc(-c2noc(C(F)(F)Br)n2)cc1 |  |
| > 15000 | 953 | > 15000 | C[C@@H](NC(=O)c1ccc(-c2noc(C(F)(F)F)n2)cc1)C(=O)NCc1ccccc1 |  |
| > 2000 | > 2000 | > 2000 | C[C@H](CN(C)Cc1ccccc1)NC(=O)c1ccc(-c2noc(C(F)(F)Cl)n2)cc1 |  |
| > 15000 | 1710 | > 15000 | COC[C@@H](NC(=O)c1ccc(-c2noc(C(F)(F)F)n2)nc1)C(=O)NCc1ccccc1 |  |
| > 50000 | 395 | > 50000 | CC(CN(C)Cc1ccccc1)NC(=O)c1ccc(-c2noc(C(F)(F)F)n2)cc1 (stereo unspecified) |  |
